Laboratory results published in ChEMBL document CHEMBL1150790, “Biochemical characterization of PER-2 and genetic environment of blaPER-2” (Antimicrob Agents Chemother, 2007).
In brackets after ≈: the same amount, converted by molar mass.

Assays:
[1] = target: T1, PER-2 beta-lactamase (Citrobacter freundii) (UniProt A2RP81); experiment: Ratio of Kcat to Km of Citrobacter freundii PER2 beta lactamase relative to cephalothin
T1 sequence (whole entry): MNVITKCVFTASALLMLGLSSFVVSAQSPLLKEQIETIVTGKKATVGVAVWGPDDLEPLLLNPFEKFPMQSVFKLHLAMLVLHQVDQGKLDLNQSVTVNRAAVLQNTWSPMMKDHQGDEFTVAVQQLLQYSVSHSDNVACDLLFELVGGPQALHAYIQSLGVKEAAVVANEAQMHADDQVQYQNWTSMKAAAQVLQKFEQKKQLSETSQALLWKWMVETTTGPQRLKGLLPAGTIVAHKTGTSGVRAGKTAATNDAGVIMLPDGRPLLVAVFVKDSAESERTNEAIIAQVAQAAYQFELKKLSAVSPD
Outline: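 Purified recombinant PER-2 (E. coli BL21(DE3) expression, Q-Sepharose purification) was assayed spectrophotometrically at 30°C in 500 μl. kcat and Km came from initial steady-state rates.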

Escherichia coli [2] = experiment: Antimicrobial activity against Escherichia coli CAG12177 by agar dilution method; format: functional
Outline: (§1)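 MICs were determined by agar dilution following CLSI guidelines, with inoculum applied by a Steers multipoint inoculator.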

Citrobacter freundii = experiment: Antimicrobial activity against Citrobacter freundii 33587 isolate by agar dilution method; format: functional; outline: as §1
Escherichia coli [3] = experiment: Antimicrobial activity against Escherichia coli 33587-TC9 by agar dilution method; format: functional; outline: as §1
PER-2 beta-lactamase = target: T2, PER-2 beta-lactamase (Citrobacter freundii, UniProt A2RP81); experiment: Inhibition of Citrobacter freundii PER2 beta lactamase
T2 sequence (A2RP81 whole entry): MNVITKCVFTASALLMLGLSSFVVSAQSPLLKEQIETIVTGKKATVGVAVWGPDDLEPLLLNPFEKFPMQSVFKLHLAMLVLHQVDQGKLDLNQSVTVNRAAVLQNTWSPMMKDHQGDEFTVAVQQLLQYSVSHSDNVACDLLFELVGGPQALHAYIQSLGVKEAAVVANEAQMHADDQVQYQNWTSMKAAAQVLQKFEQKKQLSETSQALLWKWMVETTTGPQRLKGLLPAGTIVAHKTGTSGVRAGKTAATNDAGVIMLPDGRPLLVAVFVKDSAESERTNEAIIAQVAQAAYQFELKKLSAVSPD
Outline: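 Purified recombinant PER-2 was incubated with the drug plus 100 μM nitrocefin as reporter substrate in 500 μl at 30°C. Residual enzyme activity was read spectrophotometrically. Apparent Km values were derived as competitive inhibitor constants (Ki).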

Alcaligenes faecalis [4] = experiment: Activity of Alcaligenes faecalis PER2 beta lactamase
Outline: (§2)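 Purified recombinant PER-2 (expressed in E. coli BL21(DE3) from pET28a(+), IPTG-induced, Q-Sepharose purified). β-Lactam hydrolysis was followed spectrophotometrically at 30°C. For good substrates, Km and kcat came from initial rates. […] For poor substrates, kcat came from complete hydrolysis time courses.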

Alcaligenes faecalis [5] = experiment: Ratio of Kcat to Km of Alcaligenes faecalis PER2 beta lactamase; outline: as §2

SMILES: CC(=O)OCC1=C(C(=O)O)N2C(=O)[C@@H](NC(=O)Cc3cccs3)[C@H]2SC1 [CEPHALOTHIN]
- Activity [1]: 100%
- MIC (Escherichia coli [2]): 0.5 µg/mL (≈ 1.26 µM)
- MIC (Citrobacter freundii): 512 µg/mL (≈ 1290 µM)
- MIC (Escherichia coli [3]): > 512 µg/mL

SMILES: C[C@H]1[C@H](NC(=O)/C(=N\OC(C)(C)C(=O)O)c2csc(N)n2)C(=O)N1S(=O)(=O)O [AZTREONAM]
- Activity [1]: 18%
- Ki (PER-2 beta-lactamase): 2 µM
- MIC (Escherichia coli [2]): ≤ 0.016 µg/mL
- MIC (Citrobacter freundii): 256 µg/mL (≈ 588 µM)
- MIC (Escherichia coli [3]): 256 µg/mL (≈ 588 µM)

SMILES: O=C(N[C@H](CO)[C@H](O)c1ccc([N+](=O)[O-])cc1)C(Cl)Cl [CHLORAMPHENICOL]
- MIC (Escherichia coli [2]): 2 µg/mL (≈ 6.19 µM)
- MIC (Citrobacter freundii): > 32 µg/mL
- MIC (Escherichia coli [3]): > 32 µg/mL

SMILES: CN(C)[C@@H]1C(O)=C(C(N)=O)C(=O)[C@@]2(O)C(O)=C3C(=O)c4c(O)cccc4[C@@](C)(O)[C@H]3C[C@@H]12 [TETRACYCLINE]
- MIC (Escherichia coli [2]): 32 µg/mL (≈ 72 µM)
- MIC (Citrobacter freundii): 0.5 µg/mL (≈ 1.13 µM)
- MIC (Escherichia coli [3]): 32 µg/mL (≈ 72 µM)

SMILES: CO/N=C(\C(=O)N[C@@H]1C(=O)N2C(C(=O)O)=C(COC(N)=O)CS[C@H]12)c1ccco1
- Activity [1]: 45%

SMILES: CC1(C)S[C@@H]2[C@H](NC(=O)[C@H](N)c3ccccc3)C(=O)N2[C@H]1C(=O)O [AMPICILLIN]
- Activity [1]: 49%
- MIC (Escherichia coli [2]): 0.25 µg/mL (≈ 0.715 µM)
- MIC (Citrobacter freundii): > 512 µg/mL
- MIC (Escherichia coli [3]): > 512 µg/mL

SMILES: CCN1CCN(C(=O)N[C@@H](C(=O)N[C@@H]2C(=O)N3C(C(=O)O)=C(CSc4nnnn4C)CS[C@H]23)c2ccc(O)cc2)C(=O)C1=O
- Activity [1]: 15%

SMILES: CC(C)(O/N=C(\C(=O)N[C@@H]1C(=O)N2C(C(=O)[O-])=C(C[n+]3ccccc3)CS[C@H]12)c1csc(N)n1)C(=O)O [CEFTAZIDIME]
- Activity [1]: 64%
- Km (Alcaligenes faecalis [4]): 806 µM
- kcat/Km (Alcaligenes faecalis [5]): 30000 M⁻¹ s⁻¹
- MIC (Escherichia coli [2]): ≤ 0.063 µg/mL
- MIC (Citrobacter freundii): 128 µg/mL (≈ 234 µM)
- MIC (Escherichia coli [3]): > 128 µg/mL

SMILES: CC1(C)S[C@@H]2[C@H](NC(=O)Cc3ccccc3)C(=O)N2[C@H]1C(=O)O
- Activity [1]: 18%
